High-throughput results as filed in PubChem BioAssay.
SKKanGAS inh – inhibitors of SKKanGAS S. pyogenes growth in kanamycin (SK-promoter or general growth effect) | inhibition, % at 7.5 µM | BacTiter-Glo, 6 h | hit rate 1.3% among 300,000 | AID 1662;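 active means mean replicate score, as percent of positive control median, at least 50; inconclusive means mean below 50 but one replicate at or above 50; inactive means mean and every replicate below 50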;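 further: strain carries kanamycin resistance gene driven by streptokinase promoter and grows in 40 µg/ml kanamycin; loss of luminescence reflects streptokinase promoter inhibition or plain growth inhibition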
CSC inhib – cancer stem cell inhibition; AID 2717; hit rate 1.1% among 300,000; inhibition, % at 7.5 µM; cancer stem cell-like cells viability, luminescence; in the data active means inhibition above about 75%; inconclusive means no clear call, values can overlap the other calls; tested in HMLE shEcad cells
T cruzi inh – T. cruzi replication inhibition; T. cruzi beta-gal in NIH3T3, luminescence, 90 h; hit rate 1.4% among 300,000; AID 1885; inhibition, % (no concentration beside the values);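 active means mean inhibition across valid replicates above about 55%, limit read from the data; inconclusive means mean below that limit but half or more replicates reach it; inactive means mean below it, under half of replicates reach it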;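 further: signal also drops with host cell toxicity which is not excluded here; higher percent means less beta-gal luminescence so fewer parasites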
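Material: NIH/3T3 host cells with β-galactosidase reporter T. cruzi; Input: 5,000 host fibroblasts per well; Medium: DMEM, 2% fetal bovine serum; Compound: 50 nL DMSO compound solution per well; Schedule: 3 h host attachment, then at least 90 h co-culture; Detection: luminescent β-galactosidase signal after 60 min lysis.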
Calb FLC – C. albicans growth modulation with fluconazole; C. albicans CaCi-2 (fluconazole-resistant clinical isolate) + fluconazole, Alamar Blue growth, 48 h; growth inhibition, % (test concentration not listed); hit rate 0.57% among 300,000;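 active means growth inhibition above about 58% in most replicates, limit read from the data, passing the limit was not always enough; inconclusive means exactly half the replicates above a set limit; inactive means most replicates below a set limit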;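 further: all wells also contain fluconazole at 8 µg/ml as a sub-toxic cotreatment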
Mdm2 MdmX PPI – disrupts the human Mdm2-MdmX interaction; O15151+Q00987; SaOS-2 split-luciferase Mdm2/MdmX complementation, luminescence; inhibition, % at 8 µM; hit rate 3% among 330,000;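 active means inhibition of at least 50% at 8 µM in the primary screen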
Target sequence (O15151 whole entry, looked up): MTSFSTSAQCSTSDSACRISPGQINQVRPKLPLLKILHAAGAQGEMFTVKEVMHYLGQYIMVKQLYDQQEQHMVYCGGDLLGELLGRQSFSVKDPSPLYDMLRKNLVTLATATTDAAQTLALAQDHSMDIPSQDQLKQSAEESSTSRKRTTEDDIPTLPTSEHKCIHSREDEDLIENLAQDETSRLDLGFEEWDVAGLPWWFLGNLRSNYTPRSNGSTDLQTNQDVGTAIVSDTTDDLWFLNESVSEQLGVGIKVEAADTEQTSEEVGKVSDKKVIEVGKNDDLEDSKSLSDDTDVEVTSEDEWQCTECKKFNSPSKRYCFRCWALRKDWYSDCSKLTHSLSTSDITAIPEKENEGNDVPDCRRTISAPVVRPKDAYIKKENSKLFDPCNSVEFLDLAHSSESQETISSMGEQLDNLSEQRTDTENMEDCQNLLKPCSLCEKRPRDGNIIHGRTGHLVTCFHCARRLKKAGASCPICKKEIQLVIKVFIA
Target sequence (Q00987 whole entry, looked up): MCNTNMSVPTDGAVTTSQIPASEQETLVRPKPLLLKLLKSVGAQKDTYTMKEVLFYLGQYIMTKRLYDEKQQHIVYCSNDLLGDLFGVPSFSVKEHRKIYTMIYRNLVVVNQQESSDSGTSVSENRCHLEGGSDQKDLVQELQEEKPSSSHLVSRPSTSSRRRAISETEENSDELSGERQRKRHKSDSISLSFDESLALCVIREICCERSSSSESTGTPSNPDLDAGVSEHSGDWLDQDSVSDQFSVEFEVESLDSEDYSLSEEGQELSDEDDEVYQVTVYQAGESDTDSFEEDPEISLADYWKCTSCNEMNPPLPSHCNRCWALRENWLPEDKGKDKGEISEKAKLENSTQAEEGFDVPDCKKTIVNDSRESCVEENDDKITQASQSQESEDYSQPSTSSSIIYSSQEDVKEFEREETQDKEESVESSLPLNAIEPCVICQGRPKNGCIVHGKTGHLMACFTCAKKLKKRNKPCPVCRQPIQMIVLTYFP
Beta cell apopt – beta cell apoptosis inhibition; INS-1E cytokine-induced death, ATP luminescence, 48 h; percent of positive-control rescue, neutral wells zero; protection from apoptosis, % (concentration not given with the values); hit rate 0.8% among 300,000;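 active means Every replicate reaches about 75%, or at least half do and their mean reaches it too, limit read from the data; inconclusive means At least half of replicates reach the limit but their mean does not; inactive means Under half of replicates reach the limit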;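 further: higher means more ATP so stronger rescue from cytokine killing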
Mdm2-MdmX conf – confirmation of human Mdm2/MdmX interaction inhibitors; shares compounds with Mdm2 MdmX PPI; Mdm2-MdmX binding, luminescent assay; inhibition, % at 8 µM; hit rate 55% among 10,000; in the data active means inhibition above about 40%
FLuc counter – inhibits full-length luciferase, flagging false Mdm2/MdmX hits; shares compounds with Mdm2 MdmX PPI; SaOS-2 full-length luciferase counterscreen, luminescence; inhibition, % at 8 µM; hit rate 77% among 6,200; AID 504607;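 active means mean inhibition at 8 µM reaching about 37%, which flags the compound as non-specific, limit read from the data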;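 further: p53-null SaOS-2 cells with luciferase driven by a doxycycline-inducible promoter; compound on cells about two nights before reading with doxycycline added after day one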
Large screens that a line does not name were inactive (follow-up assays come after a bar, where shown). Most compounds without a hit are left out; they make up all but 5.7% or so of the library.

CCN(CC(=O)NC1CCS(=O)(=O)C1)S(=O)(=O)c1c(C)c(C)cc(C)c1C (stereo not drawn)	none
C=CC[C@H](CC(=O)N(CCO)Cc1ccccc1)C(=O)N[C@@H](COC(=O)[C@@H](CC=C)Cc1ccc(F)cc1)Cc1c[nH]c2ccccc12	Mdm2 MdmX PPI 91.4 (no result: SKKanGAS inh, T cruzi inh, Calb FLC) | Mdm2-MdmX conf inactive
CCOC(=O)c1c(NC(=O)c2cccs2)sc2c1CCN(C(=O)OCC)C2	SKKanGAS inh 54, Mdm2 MdmX PPI 65 | Mdm2-MdmX conf inactive
O=C(N/N=C1/C(=O)c2cccc3cccc1c23)c1ccc(Cl)cc1	SKKanGAS inh 100, Mdm2 MdmX PPI 59 | Mdm2-MdmX conf inactive
O=C(Nc1ccc(S(=O)(=O)N2CCOCC2)cc1)c1cc(-c2cc(Cl)ccc2O)n[nH]1	CSC inhib 94, Mdm2 MdmX PPI 87 | Mdm2-MdmX conf 79 | FLuc counter 39
Cn1nc(C(=O)Nc2nc(-c3ccccn3)cs2)c2ccccc2c1=O	none (no result: SKKanGAS inh, CSC inhib, T cruzi inh, Calb FLC, Beta cell apopt)
COc1ccc(CCn2c(C)cc(C(=O)CN3C(=O)C(=O)N(C4CCCC4)C3=O)c2C)cc1OC	none (no result: SKKanGAS inh, CSC inhib, T cruzi inh, Calb FLC, Beta cell apopt)
O=C(NC1CC1)c1cc(-c2ccc(Br)cc2)nc2ccccc12	none (no result: SKKanGAS inh, CSC inhib, T cruzi inh, Calb FLC)
O=[N+]([O-])c1cc(F)c2cccnc2c1O	none
COc1ccccc1NC(=O)Cn1nnc(-c2ccccc2NC(=O)c2cnccn2)n1	Calb FLC inconclusive, Mdm2 MdmX PPI 52 | Mdm2-MdmX conf inactive
CC1CN(C(C)C(=O)NC(c2ccccc2)c2ccccc2)CC(C)O1 (stereo not drawn)	none
N#Cc1ccc(OCC(O)CN2CCN(CC(O)COc3ccc(C#N)cc3)CC2)cc1 (stereo not drawn)	none
CNS(=O)(=O)c1cccc(C(=O)Nc2cccc(Cl)c2)c1	none
CCOC(=O)c1[nH]c(C)c(C(=O)OCC(=O)N2CCc3ccccc32)c1C	none
C[C@H](CO)N1C[C@H](C)[C@@H](CN(C)CC2CCCCC2)Oc2ccc(NC(=O)Cn3cnnn3)cc2C1=O	none (no result: SKKanGAS inh, CSC inhib, T cruzi inh, Calb FLC)
COc1ccc(OCC(=O)NNC(=O)c2ccccn2)cc1	none
COc1cc(C#Cc2c(C=O)n(C)c3ccccc23)cc(OC)c1	Mdm2 MdmX PPI 65.6 (no result: SKKanGAS inh, T cruzi inh, Calb FLC) | Mdm2-MdmX conf inactive | FLuc counter 77.8
CCCn1c(Nc2nc3ccccc3n2C)nc2ccccc21	CSC inhib 104, Calb FLC 102, Mdm2 MdmX PPI 90, Beta cell apopt 111 | Mdm2-MdmX conf 100 | FLuc counter 53
OCCOc1ccc(CN2CCCC(N3CCN(c4ccc(F)cc4)CC3)C2)cc1 (stereo not drawn)	none (no result: Beta cell apopt)
CC1=CC(=O)C(C(C)C)=C/C1=N\OC(=O)c1cccc2nc(C)oc12	Mdm2 MdmX PPI 53.0 | Mdm2-MdmX conf inactive
CC(=O)c1cccc(NC(=O)COC(=O)c2ccccc2C)c1	none (no result: Beta cell apopt)
Oc1ccccc1-c1nc(NCc2ccco2)c2ccccc2n1	none
O=S(=O)(N/N=C/c1ccc2c(c1)OCO2)c1ccc(Br)cc1	none
COc1ccc(CCN2CC(C(=O)NCCc3ccccc3C(F)(F)F)CCC2=O)cc1 (stereo not drawn)	none (no result: Beta cell apopt)
CCC(=O)c1ccc2c(c1)N(CCCN(C)C)c1ccccc1S2	Mdm2 MdmX PPI 55.1 (no result: Calb FLC) | Mdm2-MdmX conf inactive
Cc1ccc2c(c1)N(CC(=O)NCCCN1CCOCC1)C(=O)C(C(C)C)O2 (stereo not drawn)	none
Cc1ccccc1C(=O)Nc1cccc(NC(=O)Cn2cnc3c(=O)n(C)c(=O)n(C)c32)c1	Mdm2 MdmX PPI 51 | Mdm2-MdmX conf inactive
CC(C)Cn1c2c(c(O)c(C(=O)Nc3ccc(F)cc3)c1=O)CCCC2	none
Cc1ccc(C(=O)NC(C(=O)OCc2cn3cc(Cl)ccc3n2)C(C)C)cc1 (stereo not drawn)	none (no result: SKKanGAS inh, T cruzi inh, Calb FLC)
O=C(c1ccccc1)c1ccc(N2CCN(C(=O)c3cccc(F)c3F)CC2)c(F)c1	none
CC(C)(C)C(=O)NC(=S)NNC(=O)c1ccc(-c2ccccc2)cc1	SKKanGAS inh 91, CSC inhib 91, Calb FLC 98, Mdm2 MdmX PPI 57, Beta cell apopt 76 | Mdm2-MdmX conf 46 | FLuc counter inactive
